ChEMBL document CHEMBL2396535, “Synthesis and biological evaluation of 18F-labled 2-phenylindole derivatives as PET imaging probes for β-amyloid plaques” (Bioorg Med Chem, 2013)

Columns and labels:
[1] = Ratio of drug level in brain to blood in ICR mouse after 2 mins; type: ADME, tissue-based; conditions: brain and blood, read-out: BBR
Summary of the method: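 Male ICR mice (5 weeks) received the ¹⁸F tracer (740–1110 kBq/mL) in saline with 10% EtOH by tail-vein injection. Five mice per time point were sacrificed at 2, 10, 30 and 60 min. Organs were removed, weighed and gamma-counted, and expressed as %ID/g. The ratio is brain %ID/g over blood %ID/g at 2 min.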

Brain [2] = experiment: Ratio of drug level in brain after 2 mins to drug level in brain after 60 mins in ICR mouse; type: ADME, tissue-based; conditions: in vivo
Summary of the method: (§1)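 Male normal ICR mice (5 weeks old), n = 5 per time point, received a tail-vein injection of [18F] tracer (740–1110 kBq/mL) in saline containing 10% EtOH. Mice were sacrificed at 2, 10, 30 and 60 min. Organs were removed, weighed and gamma-counted, and data were expressed as %ID/g.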

Intestine [3] = experiment: Biodistribution in ICR mouse intestine assessed per organ at 740 to 1110 kBq/mL, iv measured 60 mins post-injection by gamma counting analysis; type: ADME, organism-based; conditions: in vivo, 1 h; summary of the method: as §1
Intestine [4] = experiment: Biodistribution in ICR mouse intestine assessed per organ at 740 to 1110 kBq/mL, iv measured 30 mins post-injection by gamma counting analysis; type: ADME, organism-based; conditions: in vivo, 0.5 h; summary of the method: as §1
Intestine [5] = experiment: Biodistribution in ICR mouse intestine assessed per organ at 740 to 1110 kBq/mL, iv measured 10 mins post-injection by gamma counting analysis; type: ADME, organism-based; conditions: in vivo; summary of the method: as §1
Intestine [6] = experiment: Biodistribution in ICR mouse intestine assessed per organ at 740 to 1110 kBq/mL, iv measured 2 mins post-injection by gamma counting analysis; type: ADME, organism-based; conditions: in vivo; summary of the method: as §1
Stomach [7] = experiment: Biodistribution in ICR mouse stomach assessed per organ at 740 to 1110 kBq/mL, iv measured 60 mins post-injection by gamma counting analysis; type: ADME, organism-based; conditions: in vivo, 1 h; summary of the method: as §1
Stomach [8] = experiment: Biodistribution in ICR mouse stomach assessed per organ at 740 to 1110 kBq/mL, iv measured 30 mins post-injection by gamma counting analysis; type: ADME, organism-based; conditions: in vivo, 0.5 h; summary of the method: as §1
Stomach [9] = experiment: Biodistribution in ICR mouse stomach assessed per organ at 740 to 1110 kBq/mL, iv measured 10 mins post-injection by gamma counting analysis; type: ADME, organism-based; conditions: in vivo; summary of the method: as §1
Stomach [10] = experiment: Biodistribution in ICR mouse stomach assessed per organ at 740 to 1110 kBq/mL, iv measured 2 mins post-injection by gamma counting analysis; type: ADME, organism-based; conditions: in vivo; summary of the method: as §1
Bone [11] = experiment: Biodistribution in ICR mouse bone assessed per gram of tissue at 740 to 1110 kBq/mL, iv measured 60 mins post-injection by gamma counting analysis; type: ADME, organism-based, Bone element; conditions: in vivo, 1 h; summary of the method: as §1
Bone [12] = experiment: Biodistribution in ICR mouse bone assessed per gram of tissue at 740 to 1110 kBq/mL, iv measured 30 mins post-injection by gamma counting analysis; type: ADME, organism-based, Bone element; conditions: in vivo, 0.5 h; summary of the method: as §1
Bone [13] = experiment: Biodistribution in ICR mouse bone assessed per gram of tissue at 740 to 1110 kBq/mL, iv measured 10 mins post-injection by gamma counting analysis; type: ADME, organism-based, Bone element; conditions: in vivo; summary of the method: as §1
Bone [14] = experiment: Biodistribution in ICR mouse bone assessed per gram of tissue at 740 to 1110 kBq/mL, iv measured 2 mins post-injection by gamma counting analysis; type: ADME, organism-based, Bone element; conditions: in vivo; summary of the method: as §1
Kidney [15] = experiment: Biodistribution in ICR mouse kidney assessed per gram of tissue at 740 to 1110 kBq/mL, iv measured 60 mins post-injection by gamma counting analysis; type: ADME, organism-based; conditions: in vivo, 1 h; summary of the method: as §1
Kidney [16] = experiment: Biodistribution in ICR mouse kidney assessed per gram of tissue at 740 to 1110 kBq/mL, iv measured 30 mins post-injection by gamma counting analysis; type: ADME, organism-based; conditions: in vivo, 0.5 h; summary of the method: as §1
Kidney [17] = experiment: Biodistribution in ICR mouse kidney assessed per gram of tissue at 740 to 1110 kBq/mL, iv measured 10 mins post-injection by gamma counting analysis; type: ADME, organism-based; conditions: in vivo; summary of the method: as §1
Kidney [18] = experiment: Biodistribution in ICR mouse kidney assessed per gram of tissue at 740 to 1110 kBq/mL, iv measured 2 mins post-injection by gamma counting analysis; type: ADME, organism-based; conditions: in vivo; summary of the method: as §1
Lung [19] = experiment: Biodistribution in ICR mouse lung assessed per gram of tissue at 740 to 1110 kBq/mL, iv measured 60 mins post-injection by gamma counting analysis; type: ADME, organism-based; conditions: in vivo, 1 h; summary of the method: as §1
Lung [20] = experiment: Biodistribution in ICR mouse lung assessed per gram of tissue at 740 to 1110 kBq/mL, iv measured 30 mins post-injection by gamma counting analysis; type: ADME, organism-based; conditions: in vivo, 0.5 h; summary of the method: as §1
Lung [21] = experiment: Biodistribution in ICR mouse lung assessed per gram of tissue at 740 to 1110 kBq/mL, iv measured 10 mins post-injection by gamma counting analysis; type: ADME, organism-based; conditions: in vivo; summary of the method: as §1
Lung [22] = experiment: Biodistribution in ICR mouse lung assessed per gram of tissue at 740 to 1110 kBq/mL, iv measured 2 mins post-injection by gamma counting analysis; type: ADME, organism-based; conditions: in vivo; summary of the method: as §1
Spleen [23] = experiment: Biodistribution in ICR mouse spleen assessed per gram of tissue at 740 to 1110 kBq/mL, iv measured 60 mins post-injection by gamma counting analysis; type: ADME, organism-based; conditions: in vivo, 1 h; summary of the method: as §1
Spleen [24] = experiment: Biodistribution in ICR mouse spleen assessed per gram of tissue at 740 to 1110 kBq/mL, iv measured 30 mins post-injection by gamma counting analysis; type: ADME, organism-based; conditions: in vivo, 0.5 h; summary of the method: as §1
Spleen [25] = experiment: Biodistribution in ICR mouse spleen assessed per gram of tissue at 740 to 1110 kBq/mL, iv measured 10 mins post-injection by gamma counting analysis; type: ADME, organism-based; conditions: in vivo; summary of the method: as §1
Spleen [26] = experiment: Biodistribution in ICR mouse spleen assessed per gram of tissue at 740 to 1110 kBq/mL, iv measured 2 mins post-injection by gamma counting analysis; type: ADME, organism-based; conditions: in vivo; summary of the method: as §1
Liver [27] = experiment: Biodistribution in ICR mouse liver assessed per gram of tissue at 740 to 1110 kBq/mL, iv measured 60 mins post-injection by gamma counting analysis; type: ADME, organism-based; conditions: in vivo, 1 h; summary of the method: as §1
Liver [28] = experiment: Biodistribution in ICR mouse liver assessed per gram of tissue at 740 to 1110 kBq/mL, iv measured 30 mins post-injection by gamma counting analysis; type: ADME, organism-based; conditions: in vivo, 0.5 h; summary of the method: as §1
Liver [29] = experiment: Biodistribution in ICR mouse liver assessed per gram of tissue at 740 to 1110 kBq/mL, iv measured 10 mins post-injection by gamma counting analysis; type: ADME, organism-based; conditions: in vivo; summary of the method: as §1
Liver [30] = experiment: Biodistribution in ICR mouse liver assessed per gram of tissue at 740 to 1110 kBq/mL, iv measured 2 mins post-injection by gamma counting analysis; type: ADME, organism-based; conditions: in vivo; summary of the method: as §1
Heart [31] = experiment: Biodistribution in ICR mouse heart assessed per gram of tissue at 740 to 1110 kBq/mL, iv measured 60 mins post-injection by gamma counting analysis; type: ADME, organism-based; conditions: in vivo, 1 h; summary of the method: as §1
Heart [32] = experiment: Biodistribution in ICR mouse heart assessed per gram of tissue at 740 to 1110 kBq/mL, iv measured 30 mins post-injection by gamma counting analysis; type: ADME, organism-based; conditions: in vivo, 0.5 h; summary of the method: as §1
Heart [33] = experiment: Biodistribution in ICR mouse heart assessed per gram of tissue at 740 to 1110 kBq/mL, iv measured 10 mins post-injection by gamma counting analysis; type: ADME, organism-based; conditions: in vivo; summary of the method: as §1
Heart [34] = experiment: Biodistribution in ICR mouse heart assessed per gram of tissue at 740 to 1110 kBq/mL, iv measured 2 mins post-injection by gamma counting analysis; type: ADME, organism-based; conditions: in vivo; summary of the method: as §1
Brain [35] = experiment: Biodistribution in ICR mouse brain assessed per gram of tissue at 740 to 1110 kBq/mL, iv measured 60 mins post-injection by gamma counting analysis; type: ADME, organism-based; conditions: in vivo, 1 h; summary of the method: as §1
Brain [36] = experiment: Biodistribution in ICR mouse brain assessed per gram of tissue at 740 to 1110 kBq/mL, iv measured 30 mins post-injection by gamma counting analysis; type: ADME, organism-based; conditions: in vivo, 0.5 h; summary of the method: as §1
Brain [37] = experiment: Biodistribution in ICR mouse brain assessed per gram of tissue at 740 to 1110 kBq/mL, iv measured 10 mins post-injection by gamma counting analysis; type: ADME, organism-based; conditions: in vivo; summary of the method: as §1
Blood [38] = experiment: Biodistribution in ICR mouse blood assessed per gram of tissue at 740 to 1110 kBq/mL, iv measured 60 mins post-injection by gamma counting analysis; type: ADME, organism-based; conditions: in vivo, 1 h; summary of the method: as §1
Brain [39] = experiment: Biodistribution in ICR mouse brain assessed per gram of tissue at 740 to 1110 kBq/mL, iv measured 2 mins post-injection by gamma counting analysis; type: ADME, organism-based; conditions: in vivo; summary of the method: as §1
Blood [40] = experiment: Biodistribution in ICR mouse blood assessed per gram of tissue at 740 to 1110 kBq/mL, iv measured 30 mins post-injection by gamma counting analysis; type: ADME, organism-based; conditions: in vivo, 0.5 h; summary of the method: as §1
Blood [41] = experiment: Biodistribution in ICR mouse blood assessed per gram of tissue at 740 to 1110 kBq/mL, iv measured 10 mins post-injection by gamma counting analysis; type: ADME, organism-based; conditions: in vivo; summary of the method: as §1
Blood [42] = experiment: Biodistribution in ICR mouse blood assessed per gram of tissue at 740 to 1110 kBq/mL, iv measured 2 mins post-injection by gamma counting analysis; type: ADME, organism-based; conditions: in vivo; summary of the method: as §1
[43] = Partition coefficient, log D of the compound in n-octanol-PBS […] at pH 7.4; type: physicochemical
Summary of the method: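 [18F] tracer (1110 kBq) was added to 3.0 g n-octanol plus 3.0 g PBS (0.05 M, pH 7.4), vortexed 3 min at room temperature, then centrifuged 5 min at 3000 rpm.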

SMILES: CN(CC[18F])c1ccc(-c2cc3ccccc3[nH]2)cc1
- Kp at 2 min [1]: 1.72
- Ratio (Brain [2]): 2.1
- Drug uptake (Intestine [3]): 11.04 %ID
- Drug uptake (Intestine [4]): 9 %ID
- Drug uptake (Intestine [5]): 9.06 %ID
- Drug uptake (Intestine [6]): 6.5 %ID
- Drug uptake (Stomach [7]): 1.09 %ID
- Drug uptake (Stomach [8]): 1.43 %ID
- Drug uptake (Stomach [9]): 1.54 %ID
- Drug uptake (Stomach [10]): 1.38 %ID
- Drug uptake (Bone [11]): 9.71 %ID
- Drug uptake (Bone [12]): 5.95 %ID
- Drug uptake (Bone [13]): 4.13 %ID
- Drug uptake (Bone [14]): 2.05 %ID
- Drug uptake (Kidney [15]): 3.54 %ID
- Drug uptake (Kidney [16]): 4.17 %ID
- Drug uptake (Kidney [17]): 5.62 %ID
- Drug uptake (Kidney [18]): 9.66 %ID
- Drug uptake (Lung [19]): 3.57 %ID
- Drug uptake (Lung [20]): 4.27 %ID
- Drug uptake (Lung [21]): 5.81 %ID
- Drug uptake (Lung [22]): 6.57 %ID
- Drug uptake (Spleen [23]): 2.71 %ID
- Drug uptake (Spleen [24]): 3.23 %ID
- Drug uptake (Spleen [25]): 3.97 %ID
- Drug uptake (Spleen [26]): 2.73 %ID
- Drug uptake (Liver [27]): 4.15 %ID
- Drug uptake (Liver [28]): 4.86 %ID
- Drug uptake (Liver [29]): 8.38 %ID
- Drug uptake (Liver [30]): 10.47 %ID
- Drug uptake (Heart [31]): 3.81 %ID
- Drug uptake (Heart [32]): 3.71 %ID
- Drug uptake (Heart [33]): 4.95 %ID
- Drug uptake (Heart [34]): 6.76 %ID
- Drug uptake (Brain [35]): 2.77 %ID
- Drug uptake (Brain [36]): 3.41 %ID
- Drug uptake (Brain [37]): 5.07 %ID
- Drug uptake (Blood [38]): 4.37 %ID
- Drug uptake (Brain [39]): 5.82 %ID
- Drug uptake (Blood [40]): 4.21 %ID
- Drug uptake (Blood [41]): 3.81 %ID
- Drug uptake (Blood [42]): 3.38 %ID
- logD [43]: 3.61
